The term IC50 denotes the concentration needed to halve the response being measured.

One data set has as its system M14. The data set can be described thus: Antiproliferative activity against human M14 cells after 72 hrs by CellTiter 96 aqueous nonradioactive cell proliferation assay. The format is functional, cell-based. The settings on record: M14, 72 h. The method in brief: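 Antiproliferation in cultured tumour cells, at least 3 replicate wells per concentration per experiment. NCI-H460 came from ATCC. M14, NCI/ADR-RES, OVCAR-4, HCT-15, ACHN and SF-295 came from the National Cancer Institute. IC50 reported from single experiments where no SD is given.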

The next data set concerns UO-31. Briefly: Potency index, ratio of paclitaxel IC50 to compound IC50 for taxane-resistant human UO31 cells after 72 hrs by CellTiter 96 aqueous nonradioactive cell proliferation assay. The format is functional.
Data set [1] in a line: Toxicity in Crl:NU(NCr)-Foxn1 nu mouse xenografted with human […] cells assessed as mortality at 40 mg/kg, ip qd administered for 3 consecutive days followed by 2 days of rest for 3 cycles. The format is organism-based. Particulars: in vivo, 48 h. The method in brief:
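Female athymic nude mice bearing subcutaneous NCI-H522 xenografts started from tumor fragments kept by continuous in vivo passage. Mice were grouped once tumors reached about 75-200 mm3. Dosing was ip at 5-10 mL/kg in 22% ethanol, 38% PEG400, 40% 20 mM Na citrate pH 5.0. Deaths per group were recorded with maximum mean bodyweight loss.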
(In general: A xenograft is tissue or cells of one species grown in another, often human tumour cells in immunodeficient mice.)

The nature of data set [2]: Toxicity in Crl:NU(NCr)-Foxn1 nu mouse xenografted with human NCI-H69 cells assessed as mortality at 70 mg/kg, ip dosed on day 1 followed by 4 days rest and subsequently dosed at 70 mg/kg, ip qd administered for 3 consecutive days followed by 2 days of rest for 2 cycles. The format is organism-based. Particulars: in vivo. The method in brief: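 Female athymic nude mice bearing subcutaneous xenografts started from cultured human tumor cells. Mice were split into vehicle and treatment groups once tumors reached about 75-200 mm3. Dosing was ip at 5-10 mL/kg in 22% ethanol, 38% PEG400, 40% 20 mM Na citrate pH 5.0. Deaths per group were recorded alongside maximum mean bodyweight loss.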

Data set [3] is described as follows: Toxicity in Crl:NU(NCr)-Foxn1 nu mouse xenografted with human Calu6 cells assessed as maximum body weight loss at 50 mg/kg, ip qd administered for 3 consecutive days followed by 2 days of rest for 4 cycles measured after 17 days post dose relative to control. The format is organism-based. Particulars: in vivo, 408 h. The method in brief:
(§1)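 Female athymic nude mice bearing subcutaneous xenografts, started from cultured cells (NCI-H460, Calu-6, NCI-H69, LOX-IMVI) or from serially passaged tumour fragments (NCI-H522). Mice were grouped into vehicle and treatment arms at tumour volumes of about 75-200 mm3. Dosing was ip at 5-10 mL/kg in 22% ethanol, 38% PEG400, 40% 20 mM Na citrate pH 5.0. Caliper volumes were taken as (length × width2)/2. Treated and control delta weights were median tumour weight minus staging-day median.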

For the next data set, the system named is NCI-H460. The data set can be described thus: Antitumor activity against human NCI-H460 cells xenografted in Crl:NU(NCr)-Foxn1 nu mouse assessed as tumor growth inhibition at 40 mg/kg, ip qd administered for 3 consecutive days followed by 2 days of rest for 3 cycles relative to control. The format is functional. Particulars: 48 h, read-out: TGI. The method in brief:
as §1

For the next data set, the system named is NCI-H522. The data set can be described thus: Antitumor activity against human NCI-H522 cells xenografted in Crl:NU(NCr)-Foxn1 nu mouse assessed as tumor growth inhibition at 60 mg/kg, ip qd administered for 3 consecutive days followed by 2 days of rest for 3 cycles relative to control. The format is functional. Particulars: 48 h, read-out: TGI. The method in brief: as §1

As for `C=CC[C@H]1C[C@]2([C@H](C)Cc3cc(O)c(OC)cc3F)OCOC2=CC1=O`, the half-inhibitory concentration (IC50) in the data set with M14 was found to be 17 nM. The “Ratio IC50” value in the data set on UO-31 turned out to be 34. Also, the Activity result in data set [1] is reported as “Non-Toxic”; in data set [2], “Non-Toxic”; in data set [3], 4%. In addition, the inhibition in vivo at 40 mg/kg in the data set on NCI-H460 came to 71%. For the same compound, in the data set on NCI-H522, the inhibition in vivo at 60 mg/kg was 82%.
